Assays:
[1] = biological target: T1, TRPC5 (Homo sapiens, UniProt Q9UL62); assay: Carbachol-induced Sr2+ entry in TRPC5-overexpressing HEK293 cells; format: cell-based; settings: read-out: IC50 of Cch-induced Sr2+ entry; Cch 100 nM, Sr2+ 3 mM
T1 sequence (Q9UL62 1-973): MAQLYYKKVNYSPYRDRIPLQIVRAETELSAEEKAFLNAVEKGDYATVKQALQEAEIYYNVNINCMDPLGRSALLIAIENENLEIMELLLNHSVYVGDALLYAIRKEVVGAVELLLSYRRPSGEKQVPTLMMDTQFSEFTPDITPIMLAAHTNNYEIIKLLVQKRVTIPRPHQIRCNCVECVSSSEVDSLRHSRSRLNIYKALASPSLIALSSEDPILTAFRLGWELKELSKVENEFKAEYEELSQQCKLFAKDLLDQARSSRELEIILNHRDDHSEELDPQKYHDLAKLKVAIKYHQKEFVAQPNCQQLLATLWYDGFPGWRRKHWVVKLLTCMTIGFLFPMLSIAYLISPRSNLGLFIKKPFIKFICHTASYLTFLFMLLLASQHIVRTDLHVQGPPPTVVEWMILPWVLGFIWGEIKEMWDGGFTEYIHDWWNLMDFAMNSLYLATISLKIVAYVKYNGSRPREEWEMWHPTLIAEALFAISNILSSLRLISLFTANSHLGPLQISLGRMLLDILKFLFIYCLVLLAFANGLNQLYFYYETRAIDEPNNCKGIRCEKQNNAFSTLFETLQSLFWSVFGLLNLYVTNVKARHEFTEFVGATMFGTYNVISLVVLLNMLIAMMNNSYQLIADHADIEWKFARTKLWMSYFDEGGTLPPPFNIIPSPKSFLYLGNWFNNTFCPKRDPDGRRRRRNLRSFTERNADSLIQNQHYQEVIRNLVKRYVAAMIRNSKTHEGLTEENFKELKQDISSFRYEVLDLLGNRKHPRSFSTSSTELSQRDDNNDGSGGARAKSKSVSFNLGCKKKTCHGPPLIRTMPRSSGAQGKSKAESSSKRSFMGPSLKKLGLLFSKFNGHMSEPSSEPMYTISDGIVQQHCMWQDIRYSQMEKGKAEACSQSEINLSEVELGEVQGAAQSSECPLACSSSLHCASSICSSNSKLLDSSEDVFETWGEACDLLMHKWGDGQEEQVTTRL
In short: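 HEK293 cells were electroporated with GFP-tagged TRPC4, TRPC5 or TRPC7, plated after 24 h and cultured 48 h under selection; only high-GFP cells were analysed. Coverslip cells were loaded with Fura2 (2 µM) and treated with carbachol (100 nM) plus test compound (0 to 100 µM). Entry was measured after adding Sr²⁺ (3 mM), read as the 340/380 ratio; n = 3 to 5.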

[2] = test system: murine BMSMCs; assay: Basal intracellular Ca2+ during osteoclastogenesis of murine BMSMCs; format: cell-based, mouse; settings: ELP-004 100 nM
In short: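 C57Bl/6 bone marrow/spleen myeloid cells were grown in αMEM, 10% FBS, and mCSF (50 ng/ml). RANKL (1 or 100 ng/ml) was added at 24 h. After 2–3 days, TNFα (2 ng/ml), LTB4 (50 nM) and test compound (100 nM) were added as indicated, with media refreshed every 3–5 days. On days 1, 7, 14 and 21, cells were Fura2-loaded (2 µM, 30 min, RT; 30 min de-esterification) in pH 7.2 buffer. Basal Ca²⁺ was read as the 340/380 ratio.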

[3] = test system: Human PBMCs; assay: TRAP staining, multinucleation and cell size of human PBMC-derived osteoclasts; format: cell-based; settings: ELP-004 100 nM; for effect on multinucleation: 14 days
In short: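 Human PBMCs were grown with human mCSF (50 ng/ml) plus RANKL (100 ng/ml), or RANKL (1 ng/ml) with TNFα (2 ng/ml), ±test compound (100 nM), for 14 days. Cells were fixed with 2% PFA (30 min, RT) and stained for TRAP with ELF-97 (200 µM) in acetate/nitrite/tartrate buffer (15 min, RT). After permeabilisation, nuclei were counterstained with 7-AAD. Confocal images were scored for TRAP intensity, TRAP-positive cells and nuclei per cell.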

CCC(=O)N(C)c1ccc(Cl)c(Cl)c1 [ELP-004]
IC50 [1]: 11.5 nM | effect on Ca2+ elevation ([2]; LTB4 (50 nM)/RANKL (1 ng/ml)): significantly attenuated | effect on basal Ca2+ levels ([2]; RANKL-induced (100 ng/ml), days 1-21): no significant effect | effect on Ca2+ elevation ([2]; TNFα (2 ng/ml)/RANKL (1 ng/ml)): significantly attenuated | effect on multinucleation ([3]; RANKL): significantly inhibited | effect on intensity of TRAP+ cells ([3]; RANKL): not intensity | effect on number of TRAP+ cells ([3]; RANKL): inhibited the number | effect on cell size ([3]; TNFα-induced osteoclasts): significantly reduced | effect on multinucleation ([3]; TNFα/RANKL): significantly inhibited | effect on intensity of TRAP+ cells ([3]; TNFα/RANKL): inhibited | effect on number of TRAP+ cells ([3]; TNFα/RANKL): inhibited

Reference: PMC11734723 (Science Advances, 2025)
